The species named for experiment [1] is Rattus norvegicus. Nature of the experiment: Antivasopressor activity in phenoxybenzamine treated rats under urethane anesthesia was determined; Agonistic activity was observed. The format is functional.
Experiment [2] is filed under the species Rattus norvegicus. The experiment in a line: Compound was tested for antidiuretic activity in rats under ethanol anesthesia. The format is functional, Urine. In a few lines: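 Rats under ethanol anesthesia were given antidiuretic agonist assays against the USP posterior pituitary reference standard. Activity is expressed in units/mg.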

The results in this text go back to ChEMBL document CHEMBL1123564, “C-terminal deletions in agonistic and antagonistic analogues of vasopressin that improve their specificities for antidiuretic (V2) and vasopressor (V1) receptors” (J Med Chem, 1987).

Regarding `N=C(N)NCCC[C@H](NC(=O)[C@@H]1CCCN1C(=O)[C@@H]1CSSC[C@H](N)C(=O)N[C@@H](Cc2ccc(O)cc2)C(=O)N[C@@H](Cc2ccccc2)C(=O)N[C@@H](CCC(N)=O)C(=O)N[C@@H](CC(N)=O)C(=O)N1)C(=O)NCC(N)=O` [VASOPRESSIN], in the experiment listed under Rattus norvegicus [1], the vasopressor activity is 382 units/mg. This molecule had an Antidiuretic activity in the experiment filed under Rattus norvegicus [2] of 330 U/mg.
